Five compounds from PubChem BioAssay AID588818 (Broad Institute, 2011) can be followed below.

The test system of the assay is ldlA[mSR-BI] cells, [3H]cholesterol efflux to HDL. As to the kind of experiment: effect on free cholesterol efflux to HDL, late-stage follow-up, mechanism study for SR-BI HDL uptake inhibitor project, ldlA[mSR-BI] cells, powder samples (AID 588818). Conditions: at 1 µM; active compounds read low. In short, it runs like this: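 system = ldlA[mSR-BI] cells carrying a [3H]cholesterol label | measured by = liquid scintillation counting of [3H]cholesterol in medium and cells | timing = 24-h 1% FAF-BSA equilibration, 1-h compound preincubation, 2-h HDL exposure | also added = HDL, 100 µg/mL final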
In the case of `O=C(Nc1ccc(-c2nc3cc(NC(=O)c4ccc(NC(=O)c5cccc6ccccc56)cc4)ccc3[nH]2)cc1)c1ccc(NC(=O)c2cccc3ccccc23)cc1`, the cholesterol efflux relative to neutral control was 10.3%.
Take `O=C(Nc1ccc(-c2nc3cc(NC(=O)c4ccccc4[N+](=O)[O-])ccc3o2)cc1)c1ccccc1[N+](=O)[O-]`: the cholesterol efflux relative to neutral control was 5.29%.
As to `CCOC(=O)N1CCC(NC(=O)c2ccc3c(c2)N(Cc2ccc(F)cc2)CCS3)CC1`, the cholesterol efflux relative to neutral control was 14.1%.
`COc1ccc(-c2nnn(CC(=O)N(C3CCCCC3)C(C)C(=O)NC3CCCC3)n2)cc1OC` (stereo not given): the cholesterol efflux relative to neutral control was 13.1%.
In the case of `CCC(=O)N1CCc2cc(-c3csc(NC(=O)c4ccco4)n3)ccc21`, the cholesterol efflux relative to neutral control was 11.5%.
